For assay [1], the system named is p18:I-A^b+CD4^+ T cells (peritoneal). As to the kind of experiment: p18:I-A^b tetramer staining of peritoneal CD4^+ T cells, Nur77^GFP Apoe^−/− mice. It is filed as in vivo, mouse.
Assay [2] has as its system peritoneal Tregs. The assay is described as follows: IL-10 production and Nrp-1 of Tregs after p18 immunization. It is filed as in vivo, mouse. As to conditions: N=7.
In assay [3] the test system is peritoneal CD4^+ T cells. In kind it is in vivo, mouse.
Assay [4] concerns the target DRB1*13:02 (Homo sapiens, UniProt P01903+P01911, A100E/A169T/K41T/L162R/M171V/P40S/Q125H/Q178H/Q39Y/Q99D/R42S/S66N/T262R/V115G/W38E/Y61H). As to the kind of experiment: MHC class II competitive binding assay, DRB1*13:02. As to conditions: experimental competitive peptide binding. In short, it runs like this: (§1)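 Competitive inhibition assay using purified MHC class II molecules and a high-affinity radiolabelled MHC class II ligand. Binding given as IC50, taken as an approximation of Kd under the assay conditions. Test peptide stock in DMSO at 20 mg/ml, stored at −80°C.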

For assay [5], the system named is p18:I-A^b+CD4^+ T cells (spleen). The assay is described as follows: p18:I-A^b tetramer staining of splenic CD4^+ T cells. It is filed as in vivo, mouse.
For assay [6], the system named is peritoneal CD4^+ T cells. It is filed as in vivo, mouse. As to conditions: 1x CFA and 1x IFA, N=9-10.
Assay [7] in a line: Plasma lipid analysis of vaccinated Apoe^−/− mice. As to conditions: Supplementary Figure 6; 1xCFA + 4xIFA. In kind it is in vivo, mouse. In short, it runs like this:
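Apoe−/− mice immunised 1xCFA + 4xIFA. Whole blood taken by cardiac puncture into EDTA at organ harvest and spun at 3000 × g for 15 min at 4°C. Plasma supernatant stored at −80°C to limit freeze/thaw, then sent for external lipid analysis.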

Assay [8] has as its target DRB1*04:01 (Homo sapiens, UniProt P01903+P01911, A100K/A169T/F76Y/I96L/K127E/L162R/M171V/N62H/P40V/Q125Y/R42H/S133A/S149N/S66Y/V115G/V209L/W38E). As to the kind of experiment: MHC class II competitive binding assay, DRB1*04:01. As to conditions: experimental competitive peptide binding. Put shortly: as §1
Assay [9] has as its system p18. As to conditions: vaccinated Apoe^−/− mice; Supplementary Figure 7.
Assay [10] relates to peritoneal CD4^+ T cells. The assay is described as follows: TCR activation. In kind it is in vivo, mouse.
Assay [11] relates to p18-specific CD4^+ T cells in human PBMC. The assay is described as follows: DRB1*07:01-p18 tetramer staining of human PBMC by flow cytometry. As to conditions: sCVD N=14, no sCVD N=15. In kind it is cell-based. In general terms: A flow cytometer gives signals particle by particle.
Assay [12] relates to DRB1*07:01-p18^+CD4^+ T cells. It is filed as cell-based, human.
Assay [13] deals with DRB1*07:01 (Homo sapiens, UniProt P01903+P01911, A100R/A102G/A103Q/D57E/D86V/E43K/F76Y/K127E/L162R/M171V/P40G/Q125H/Q99D/R33Q/R42Y/R54Q/S133A/S66F/T210M/V115G/Y107V/Y59L/Y89S). As to the kind of experiment: MHC class II competitive inhibition binding assay, DRB1*07:01. As to conditions: experimental competitive peptide binding. Put shortly:
as §1

Assay [14] relates to splenic CD4^+ T cells. The assay is described as follows: IL-10 ELISPOT of splenic CD4^+ T cells restimulated with p18. It is filed as cell-based, mouse. As to conditions: splenic CD4^+ T cells with antigen presenting cells and p18, 24 hours; 1xCFA and 1xIFA; N=9-10.
The test system of assay [15] is Apoe^−/− mice. As to the kind of experiment: Aortic atherosclerosis. As to conditions: 50 μg p18, 1xCFA + 4xIFA, western diet 13 weeks; vs adjuvant only; N=8-9. In kind it is in vivo, mouse.
The test system of assay [16] is atherosclerosis patients. As to conditions: GLACIER trial; cited from earlier work.
The mark [17] stands for this setting: spleen, vaccinated Apoe^−/− mice.

Read-outs that look alike come from different tables or passages of the source.

Consider SLFFSAQPFEITAST [p18], for which the “peritoneal p18:I-A^b+CD4^+ T cells, p18-immunized vs adjuvant” value in assay [1] (Apoe^−/− mice fed CD or WD, Supplementary Figure 5) is “did not observe any significant differences”. Further, the “ApoB p18-specific (PE- and APC-double positive) CD4^+ T cells” value in assay [1] (increase vs adjuvant only, peritoneal, 1x CFA and 1x IFA, N=5-6) was ~ 3 -fold. For the same molecule, the “CD25^+FoxP3^+ Tregs among p18:I-A^b+CD4^+ T cells” value in assay [1] (peritoneal, p18 immunized, N=5-6) came out at 40%. The “Nur77^GFP+ cells among p18:I-A^b+CD4^+ T cells” value in assay [1] (peritoneal, N=5-6) was “highly enriched”. In [1] (tetramer-negative cells, peritoneal, p18 immunized, N=5-6), the “CD25^+FoxP3^+ Tregs among p18:I-A^b–CD4^+ T cells” value stood at 9%. Besides, the “IL-10-producing cells among all Tregs” value in assay [2] (FoxP3^+CD4^+ cells, vs adjuvant) is recorded as “significant expansion”. The “inducible Tregs (Nrp-1 negative) among classical Tregs” value in assay [2] is on record as “Most”. The “IL-10-producing iTregs (Nrp-1^−FoxP3^+CD4^+)” value in assay [2] (p18 immunized, from ~12%) is ~ 25%. The “FoxP3 by intracellular staining of CD4^+ T cells” value in [3] (Apoe^−/− mice, peritoneal, N=6, compared with YFP result) is “gave a similar result”. For the same molecule, in assay [3] (peritoneal cavity, FoxP3^YFPcreApoe^−/− mice, 2 weeks after immunization, 1xCFA s.c. + 1xIFA i.p., from ~6%, N=7), the “CD25^+FoxP3^+CD4^+ T cells of all CD4^+ T cells” value is ~ 12%. The “binding to DRB1*13:02” value in assay [4] is recorded as “binds”. In assay [5] (IL-10^GFP Apoe^−/− mice, N=4-5), the “p18:I-A^b+CD4^+ T cells in spleen” value is given as “increased”. The “FoxP3 expression of splenic p18:I-A^b+CD4^+ T cells vs adjuvant” value in [5] (N=9-10) was “significantly more”. The “splenic bulk FoxP3^+CD4^+ T cells vs adjuvant only” value in [5] (data not shown) is listed as “did not find a significant difference”. Also, the “IL-10 production of p18:I-A^b+FoxP3^+CD4^+ T cells” value in [5] (spleen, IL-10^GFP Apoe^−/− mice, N=4-5) is “significantly more than in adjuvant-only controls”. In [5] (spleen, tetramer-negative, N=4-5), the “IL-10 production of p18:I-A^b–FoxP3^+CD4^+ T cells” value was “did not increase”. In addition, in assay [5] (setting [17]), the “central memory cells (CD62L^+CD44^+) among memory p18:I-A^b+CD4^+ T cells” value came out at 20%, the “effector memory cells (CD62L^−CD44^+) among memory p18:I-A^b+CD4^+ T cells” value came out at 80% and the “p18:I-A^b+CD4^+ T cells with memory phenotype (CD44^+)” value is reported as “Most”. Moreover, the “abundance of Tregs in peritoneal cavity” value in [6] (Apoe^−/− mice on CD or WD) is given as “significantly increased”. The “FoxP3^+Tbet^+ cells in peritoneal cavity” value in assay [6] (CD or WD) is “increased”. In addition, the “FoxP3^+GATA3^+ cells in peritoneal cavity” value in [6] was “only observed in mice fed CD and not in mice fed WD”. The plasma lipids entry in assay [7] is “unchanged”. In [8], the “binding to DRB1*04:01” value is recorded as “binds”. In assay [9], the “IgG1 antibodies to p18 in plasma” value is “detected” and the “IgG2c antibodies to p18 in plasma” value was “detected”. The “Nur77^GFP+ frequency among CD25^+FoxP3^+ Tregs vs all CD4^+ T cells” value in [10] (mice immunized with p18, 24 hours after restimulation) is recorded as “further elevated”. Further, the “CD25^+FoxP3^+ Tregs in Nur77^GFP+ activated cell population” value in [10] (p18 immunized mice, N=5-6, adjuvant only showed a similar fraction) is on record as “significantly enriched”. For the same molecule, in assay [11], the “trend in p18-specific CD4^+ T cells in sCVD patients vs no sCVD” value is reported as “did not reach statistical significance”. For the same molecule, the “Tregs co-expressing T-bet among DRB1*07:01-p18^+CD4^+ T cells” value in [12] (no sCVD) amounted to 1.2±0.5%. Moreover, the “FoxP3^+Rorγt^+ cells among p18-specific CD4^+ T cells” value in assay [12] (patients with sCVD) is on record as “significant increase”. In addition, in assay [12] (sCVD donors, mean ± SEM), the “Tregs co-expressing RORγt among DRB1*07:01-p18^+CD4^+ T cells” value was 8.8±3.7%. The “Tregs co-expressing T-bet among DRB1*07:01-p18^+CD4^+ T cells” value in [12] (sCVD patients) is 4.1±1.4%. Further, the “Tregs co-expressing RORγt among DRB1*07:01-p18^+CD4^+ T cells” value in assay [12] (sCVD^− participants) is on record as “almost undetectable”. The “fraction of p18-specific CD4^+ T cells that are FoxP3^+ Tregs” value in assay [12] (women with no sCVD) was “most”. For the same molecule, the “binding to DRB1*07:01” value in assay [13] was “binds”. In addition, the “IL-10^+ spots (ELISPOT) vs adjuvant only” value in [14] is “significantly more”. In assay [15], the “reduction of lesion size, aortic arch” value was ~ 35% and the “reduction of lesion size, whole aorta” value is reported as ~ 35%.

B1: recombinant IgG1 antibody to oxLDL: recombinant IgG1 antibody to oxLDL infused in the GLACIER trial (antibody, chains of the INN, looked up, V domains shown)
VH: EVQLLESGGGLVQPGGSLRLSCAASGFTFSNAWMSWVRQAPGKGLEWVSSISVGGHRTYYADSVKGRSTISRDNSKNTLYLQMNSLRAEDTAVYYCARIRVGPSGGAFDYWGQGTLVTVSS
VL: QSVLTQPPSASGTPGQRVTISCSGSNTNIGKNYVSWYQQLPGTAPKLLIYANSNRPSGVPDRFSGSKSGTSASLAISGLRSEDEADYYCASWDASLNGWVFGGGTKLTVL
As for B1, the “efficacy in imaging studies” value in [16] is reported as “failed to show efficacy”.

The values above are taken from publication PMC6160361 (Circulation, 2018).
